Data: ChEMBL document CHEMBL4321808, “Heteroaryl Phosphonates as Noncovalent Inhibitors of Both Serine- and Metallocarbapenemases” (J Med Chem, 2019)

Assays:
[1] = target: Beta-lactamase VIM-2 (Pseudomonas aeruginosa) (UniProt Q9K2N0); assay: Inhibition of VIM-2 in Pseudomonas aeruginosa 4698 assessed as potentiation of ceftazidime-induced antimicrobial activity by measuring ceftazidime MIC incubated for 18 to 20 hrs by CLSI based method
How it was run: (§1)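 CLSI broth microdilution in MHBII. Avibactam fixed at 4 µg/mL with ceftazidime at 64–0.006 µg/mL. Inoculum about 5×10^5 CFU per well, incubated at 35 °C for 18–20 h. Ceftazidime MIC read as absence of visible growth.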

Enterobacter cloacae = assay: Inhibition of NDM-1 in Enterobacter cloacae 5981 assessed as potentiation of ceftazidime-induced antimicrobial activity by measuring ceftazidime MIC incubated for 18 to 20 hrs by CLSI based method; how it was run: as §1
Escherichia coli = assay: Inhibition of NDM-1 in Escherichia coli 5980 assessed as potentiation of ceftazidime-induced antimicrobial activity by measuring ceftazidime MIC incubated for 18 to 20 hrs by CLSI based method; how it was run: as §1
Klebsiella pneumoniae [2] = assay: Inhibition of KPC2 in Klebsiella pneumoniae 4683 assessed as potentiation of ceftazidime-induced antimicrobial activity by measuring ceftazidime MIC incubated for 18 to 20 hrs by CLSI based method; how it was run: as §1
[3] = target: Metallo-beta-lactamase type 2 (Klebsiella pneumoniae) (UniProt C7C422); assay: Inhibition of NDM-1 in Klebsiella pneumoniae 5979 assessed as potentiation of ceftazidime-induced antimicrobial activity by measuring ceftazidime MIC incubated for 18 to 20 hrs by CLSI based method; how it was run: as §1
[4] = Permeability in MDCK-MDR1 cells assessed as drug recovery; assay type: ADME, cell-based, Canis lupus familiaris; details: dog
[5] = Inhibition of N-terminal 6x-His-tagged VIM-2 (unknown origin) expressed in Escherichia coli Rosetta 2 (DE3) assessed as reduction in nitrocefin hydrolysis by spectrophotometry; set-up: species or system Bacteria
How it was run: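 Metallo-enzyme assay in 50 mM HEPES pH 7.2 with 50 µM zinc sulfate, 0.01% Triton X-100 and 20 µg/mL BSA, 37 °C. NDM-1 was construct 1 with the His/SUMO tag cleaved, at 2 nM; VIM-2 had its His tag TEV-cleaved, at 0.5 nM. Nitrocefin hydrolysis read at 486 nm; IC50 from sigmoidal fit, Ki by Cheng-Prusoff; mostly duplicate.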

[6] = Inhibition of N-terminal 6x-His-tagged Klebsiella pneumoniae KPC2 (25 to 293 residues) assessed as reduction in nitrocefin hydrolysis by spectrophotometry
How it was run: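 Purified recombinant KPC-2 at 1 nM in 100 mM Tris-HCl pH 7.0 with 0.01% Triton X-100, 37 °C, reaction started by enzyme. IC50 from sigmoidal fit; Ki by Cheng-Prusoff using the nitrocefin Km. Run in duplicate, or once or in triplicate for some compounds.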

[7] = Inhibition of N-terminal 6x-His/Sumo-tagged NDM-1 (29 to 270 residues) (unknown origin) expressed in Escherichia coli BL21 (DE3) assessed as reduction in nitrocefin hydrolysis by spectrophotometry; set-up: species or system Bacteria
How it was run: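 Metallo-enzyme assay in 50 mM HEPES pH 7.2 with 50 µM zinc sulfate, 0.01% Triton X-100 and 20 µg/mL BSA, 37 °C. NDM-1 was construct 1 with the His/SUMO tag cleaved, at 2 nM; VIM-2 had its His tag TEV-cleaved, at 0.5 nM.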

[8] = Kinetic solubility in pH 7.4 PBS; assay type: physicochemical; details: buffer
[9] = Apparent permeability from apical to basolateral side in MDCK-MDR1 cells; assay type: ADME, cell-based, Canis lupus familiaris; details: dog
Pseudomonas aeruginosa [10] = assay: Antimicrobial activity against efflux positive Pseudomonas aeruginosa 4402 expressing VIM2 assessed as inhibition of microbial growth incubated for 18 to 20 hrs in presence of imipenem by CLSI based method; assay type: functional
Pseudomonas aeruginosa [11] = assay: Antimicrobial activity against Pseudomonas aeruginosa 4129 expressing NDM1 assessed as inhibition of microbial growth incubated for 18 to 20 hrs in presence of imipenem by CLSI based method; assay type: functional
[12] = Intrinsic clearance in mouse liver microsomes; assay type: ADME, Microsome
[13] = Cytotoxicity in HEK293T cells assessed as cell recovery rate at 100 ug/ml incubated for 48 hrs by MTT assay relative to control; assay type: cell-based, HEK-293T; details: human, read-out: Activity
How it was run: (§2)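 HEK293T cells grown in DMEM with 10% FBS and 1% penicillin/streptomycin. Compounds in DMSO were tested at 200–3.125 µg/mL, two-fold dilutions, for 48 h at 37 °C, 5% CO2. Viability by MTT, read at OD 570 nm; percent recovery calculated against solvent-only controls.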

[14] = target: Beta-lactamase VIM-2 (Pseudomonas aeruginosa) (UniProt Q9K2N0); assay: Inhibition of VIM-2 in Pseudomonas aeruginosa 4882 assessed as potentiation of imipenem-induced antimicrobial activity by measuring imipenem MIC incubated for 18 to 20 hrs by CLSI based method (reference value: 32 ug/ml)
Pseudomonas aeruginosa [15] = assay: Inhibition of KPC2 in Pseudomonas aeruginosa 4135 assessed as potentiation of ceftazidime-induced antimicrobial activity by measuring ceftazidime MIC incubated for 18 to 20 hrs by CLSI based method (reference value: […] ug/ml)
[16] = Cytotoxicity in HEK293T cells assessed as cell recovery rate at 200 ug/ml incubated for 48 hrs by MTT assay relative to control; assay type: cell-based, HEK-293T; details: human, read-out: Activity; how it was run: as §2
[17] = Half life in mouse liver microsomes; assay type: ADME, Microsome
Pseudomonas aeruginosa [18] = assay: Inhibition of NDM1 in efflux positive Pseudomonas aeruginosa 4177 assessed as potentiation of ceftazidime-induced antimicrobial activity by measuring ceftazidime MIC incubated for 18 to 20 hrs by CLSI based method (reference value: 128 ug/ml)
How it was run: (§3)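 CLSI broth microdilution in MHBII. Standardized inoculum was a 0.5 McFarland suspension diluted to about 5×10^5 CFU per well. Ceftazidime was tested over 64–0.006 µg/mL, with avibactam fixed at 4 µg/mL as the positive control.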

Pseudomonas aeruginosa [19] = assay: Antimicrobial activity against Pseudomonas aeruginosa 4135 expressing KPC2 assessed as inhibition of microbial growth incubated for 18 to 20 hrs in presence of imipenem by CLSI based method; assay type: functional
Klebsiella pneumoniae [20] = assay: Antimicrobial activity against Klebsiella pneumoniae C2 expressing KPC2 assessed as inhibition of microbial growth incubated for 18 to 20 hrs in presence of imipenem by CLSI based method; assay type: functional
[21] = target: Beta-lactamase VIM-2 (Pseudomonas aeruginosa) (UniProt Q9K2N0); assay: Inhibition of VIM-2 in efflux positive Pseudomonas aeruginosa 4402 assessed as potentiation of ceftazidime-induced antimicrobial activity by measuring ceftazidime MIC incubated for 18 to 20 hrs by CLSI based method (reference value: 32 ug/ml); how it was run: as §3
Pseudomonas aeruginosa [22] = assay: Inhibition of NDM1 in Pseudomonas aeruginosa 4129 assessed as potentiation of ceftazidime-induced antimicrobial activity by measuring ceftazidime MIC incubated for 18 to 20 hrs by CLSI based method (reference value: 128 ug/ml); how it was run: as §3
Pseudomonas aeruginosa [23] = assay: Antimicrobial activity against Pseudomonas aeruginosa 4882 expressing VIM2 assessed as inhibition of microbial growth incubated for 18 to 20 hrs in presence of imipenem by CLSI based method; assay type: functional
Pseudomonas aeruginosa [24] = assay: Antimicrobial activity against efflux positive Pseudomonas aeruginosa 4177 expressing NDM1 assessed as inhibition of microbial growth incubated for 18 to 20 hrs in presence of imipenem by CLSI based method; assay type: functional
[25] = Apparent permeability from basolateral to apical side in MDCK-MDR1 cells; assay type: ADME, cell-based, Canis lupus familiaris; details: dog
Klebsiella pneumoniae [26] = assay: Inhibition of KPC2 in Klebsiella pneumoniae C2 assessed as potentiation of imipenem-induced antimicrobial activity by measuring imipenem MIC incubated for 18 to 20 hrs by CLSI based method (reference value: 512 ug/ml)

Metallo-beta-lactamase type 2 (Klebsiella pneumoniae), sequence (C7C422 whole entry): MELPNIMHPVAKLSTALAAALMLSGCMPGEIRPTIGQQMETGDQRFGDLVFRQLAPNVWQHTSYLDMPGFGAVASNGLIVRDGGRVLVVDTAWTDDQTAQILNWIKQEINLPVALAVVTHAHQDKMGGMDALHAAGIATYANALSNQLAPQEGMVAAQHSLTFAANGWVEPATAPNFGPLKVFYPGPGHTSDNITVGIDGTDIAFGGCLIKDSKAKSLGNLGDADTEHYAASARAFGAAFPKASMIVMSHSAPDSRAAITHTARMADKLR

Q: What does the source list for `NC(=O)[C@@H]1CC[C@@H]2CN1C(=O)N2OS(=O)(=O)O`?
A: MIC [1]: 4 µg/mL; MIC (Enterobacter cloacae): 4 µg/mL; MIC (Escherichia coli): 4 µg/mL; MIC (Klebsiella pneumoniae [2]): 4 µg/mL; MIC [3]: 4 µg/mL

Q: For `C[C@H]1O[C@@H](O[C@H]2[C@@H](O)C[C@H](O[C@H]3[C@@H](O)C[C@H](O[C@H]4CC[C@@]5(C)[C@H](CC[C@@H]6[C@@H]5C[C@@H](O)[C@]5(C)[C@@H](C7=CC(=O)OC7)CC[C@]65O)C4)O[C@@H]3C)O[C@@H]2C)C[C@H](O)[C@@H]1O` [DIGOXIN], which Drug recovery [4] is on record?
A: Its Drug recovery is 105%.

Q: Which Ki [5] does the source give for `O=P(O)(O)Cc1ccnc2ccccc12` here?
A: Its Ki is 30.3 µM.

Q: And the Ki [6]?
A: The Ki was 326 µM.

Q: And the Ki [7]?
A: Its Ki is “Not Active”.

Q: With `O=c1cc(CP(=O)(O)O)c2c(Br)cc(Br)cc2[nH]1` as the compound, how does the Kinetic_solubility [8] read?
A: The Kinetic_solubility was 241 µM.

Q: What about the Ki [5] of the same compound?
A: Its Ki is 0.316 µM.

Q: What about the Papp [9] of the same compound?
A: The Papp was less than 0.7 ×10⁻⁶ cm/s.

Q: And the MIC (Pseudomonas aeruginosa [10])?
A: Its MIC is 128 µg/mL.

Q: What about the MIC (Pseudomonas aeruginosa [11]) of the same compound?
A: Its MIC is 128 µg/mL.

Q: What about the CLH [12] of the same compound?
A: The CLH was less than 11.6 µL/min/mg.

Q: What about the viability at 48 h, 100 ug/ml [13] of the same compound?
A: Its viability at 48 h, 100 ug/ml is 88%.

Q: And the MIC [14]?
A: Its MIC is 2 µg/mL.

Q: And the MIC (Pseudomonas aeruginosa [15])?
A: Its MIC is 2 µg/mL.

Q: And the viability at 48 h, 200 ug/ml [16]?
A: Its viability at 48 h, 200 ug/ml is 70%.

Q: And the t1/2 [17]?
A: The t1/2 was greater than 2 h.

Q: And the MIC (Pseudomonas aeruginosa [18])?
A: Its MIC is 32 µg/mL.

Q: And the MIC (Pseudomonas aeruginosa [19])?
A: Its MIC is 128 µg/mL.

Q: And the MIC (Klebsiella pneumoniae [20])?
A: Its MIC is 16 to 128 µg/mL.

Q: What about the MIC [21] of the same compound?
A: Its MIC is 4 µg/mL.

Q: And the Ki [6]?
A: Its Ki is 0.02 µM.

Q: What about the MIC (Pseudomonas aeruginosa [22]) of the same compound?
A: Its MIC is 8 µg/mL.

Q: And the MIC (Pseudomonas aeruginosa [23])?
A: The MIC was 128 µg/mL.

Q: What about the MIC (Pseudomonas aeruginosa [24]) of the same compound?
A: Its MIC is 128 µg/mL.

Q: And the Papp [25]?
A: Its Papp is less than 0.2 ×10⁻⁶ cm/s.

Q: And the Drug recovery [4]?
A: Its Drug recovery is 91%.

Q: What about the MIC (Klebsiella pneumoniae [26]) of the same compound?
A: The MIC was 4 to 16 µg/mL.

Q: What about the Ki ([7]; read-out: Ki) of the same compound?
A: The Ki was 31.4 µM.
